According to ChEMBL document CHEMBL1122938, “Ribavirin, tiazofurin, and selenazofurin: mononucleotides and nicotinamide adenine dinucleotide analogues. Synthesis, structure, and interactions with IMP dehydrogenase” (J Med Chem, 1985):

What was measured:
[1] = Cytotoxicity against P388 cells in culture; format: cell-based; settings: mouse, read-out: ID50 (the source's name)
Method in brief: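 P388 cells in log-phase growth exposed in culture to each monophosphate or dinucleotide.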

[2] = Noncompetitive Inhibitory activity against Inosine-5'-monophosphate dehydrogenase using IMP as viable substrate
[3] = Noncompetitive inhibitory activity against Inosine-5'-monophosphate dehydrogenase using NAD as viable substrate
[4] = Uncompetitive Inhibitory activity against Inosine-5'-monophosphate dehydrogenase using IMP as viable substrate
[5] = Inhibitory activity against Inosine-5'-monophosphate dehydrogenase using IMP as viable substrate; Inactive.
[6] = Inhibitory activity against Inosine-5'-monophosphate dehydrogenase using NAD as viable substrate; Inactive.
[7] = Noncompetitive inhibitory activity against Inosine-5'-monophosphate dehydrogenase using NAD as viable substrate
[8] = Inhibitory activity against Inosine-5'-monophosphate dehydrogenase using IMP as viable substrate; Inactive
[9] = Inhibitory activity against Inosine-5'-monophosphate dehydrogenase using NAD as viable substrate; Inactive
[10] = Uncompetitive (mixed) inhibitory activity against Inosine-5'-monophosphate dehydrogenase using NAD as viable substrate
[11] = Competitive Inhibitory activity against Inosine-5'-monophosphate dehydrogenase using IMP as viable substrate

Row | Structure (SMILES) | CC50 [1] [µM] | Ki [2] [µM] | Ki [3] [µM] | Ki [4] [µM] | further results
1 | NC(=O)c1ncn(C2O[C@H](COP(=O)(O)OP(=O)(O)OC[C@H]3OC(n4cnc5c(N)ncnc54)[C@H](O)[C@@H]3O)[C@H](O)[C@@H]2O)n1 (stereo not given in full) | 40 | 148 | 235 |  | 
2 | NC(=O)c1c[se]c(C2O[C@@H](COP(=O)(O)OP(=O)(O)OC[C@H]3OC(n4cnc5c(N)ncnc54)[C@H](O)[C@@H]3O)[C@H](O)[C@@H]2O)n1 (stereo not given in full) | 9.8 |  | 0.04 | 0.05 | 
3 | NC(=O)c1ncn([C@@H]2O[C@H](COP(=O)(O)O)[C@@H](O)[C@H]2O)c1N | > 220 |  |  |  | Ki [5]: Not Active; Ki [6]: Not Active
4 | NC(=O)c1csc([C@@H]2O[C@H](COP(=O)(O)O)[C@@H](O)[C@H]2O)n1 | 10 | 265 |  |  | Ki [7]: 405 µM
5 | NC(=O)c1ncn(C2O[C@H](COP(=O)(O)OP(=O)(O)OC[C@H]3OC(n4cnc5c(N)ncnc54)[C@H](O)[C@@H]3O)[C@H](O)[C@@H]2O)c1N (stereo not given in full) | 78 |  |  |  | Ki [8]: Not Active; Ki [9]: Not Active
6 | NC(=O)c1c[se]c([C@H]2O[C@@H](COP(=O)(O)OP(=O)(O)OC[C@H]3O[C@@H](c4nc(C(N)=O)c[se]4)[C@H](O)[C@@H]3O)[C@H](O)[C@@H]2O)n1 | 0.6 |  |  | 190 | Ki [10]: 240 µM
7 | NC(=O)c1c[se]c([C@@H]2O[C@H](COP(=O)(O)O)[C@@H](O)[C@H]2O)n1 | 1.4 | 170 |  |  | Ki [7]: 470 µM
8 | NC(=O)c1csc([C@H]2O[C@@H](COP(=O)(O)OP(=O)(O)OC[C@H]3O[C@@H](c4nc(C(N)=O)cs4)[C@H](O)[C@@H]3O)[C@H](O)[C@@H]2O)n1 | 4.6 |  |  | 140 | Ki [10]: 370 µM
9 | NC(=O)c1csc([C@H]2O[C@@H](COP(=O)(O)OP(=O)(O)OC[C@H]3O[C@@H](n4cnc5c(N)ncnc54)[C@H](O)[C@@H]3O)[C@H](O)[C@@H]2O)n1 | 7.5 |  | 0.24 | 0.13 | 
10 | NC(=O)c1ncn([C@@H]2O[C@H](COP(=O)(O)O)[C@@H](O)[C@H]2O)n1 [RIBAVIRIN MONOPHOSPHATE] | 65 |  | 2.24 |  | Ki [11]: 4.18 µM
